Activity calls are given as the source filed them. The rule behind the calls is not given here. Starred links: 1 amine or outer side, 2 acyl side, 3 side chain; linkers in the order of their positions; H or OH if unused. Non-standard residues stand in square brackets, D forms with d. Residues, ends and D or L forms follow the SMILES beside them. *: point of attachment. X1 = O=C([C@H](CCCCOS(=O)(=O)O)N[*:1])[*:2]; sY = N[C@@H](Cc1ccc(OS(=O)(=O)O)cc1)C(=O)O; Boc = CC(C)(C)OC(=O)*
Key:
Cavia porcellus [1] = species: Cavia porcellus; test: Agonist activity at cholecystokinin receptor in NIH guinea pig pancreatic acinar cells assessed as induction of amylase secretion
How it was run: (§1)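 Guinea pig pancreas collagenase-dispersed acini in 100% O2-gassed Hepes buffer pH 7.4 containing 0.5 mM calcium and 5 mM theophylline. Amylase in supernatant assayed in duplicate with Phedabas reagent. Release expressed as % of total cellular amylase appearing in medium during incubation. CCK-(26-33) used as reference.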

Cavia porcellus [2] = species: Cavia porcellus; test: Agonist activity at cholecystokinin receptor in NIH guinea pig assessed as gall bladder contraction at 7 to 1900 ng by in situ assay; format: tissue-based
How it was run: (§2)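 Guinea pig gall bladder in situ (Ljungberg method), contraction recorded via strain gauge transducer after injection. Peptides first dissolved at 10 μg/mL in physiological saline containing 1 mg/mL NaHCO3 and 1 mg/mL L-cysteine. Response compared with injected standard cholecystokinin in Ivy dog units.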

Cavia porcellus [3] = species: Cavia porcellus; test: Agonist activity at cholecystokinin receptor in NIH guinea pig pancreatic acinar cells assessed as induction of amylase secretion at 0.03 to 0.3 nM; how it was run: as §1
[4] = Retardation factor of the compound using EtOAc-pyridine-AcOH-H2O at ratio of 60:20:6:11 as solvent system by thin layer chromatography; format: physicochemical
[5] = Retardation factor of the compound using EtOAc-pyridine-AcOH-H2O at ratio of 120:20:6:11 as solvent system by thin layer chromatography; format: physicochemical
[6] = Retardation factor of the compound using 1-butanol-AcOH-H2O at ratio of 4:1:1 as solvent system by thin layer chromatography; format: physicochemical
Cavia porcellus [7] = species: Cavia porcellus; test: Agonist activity at cholecystokinin receptor in NIH guinea pig assessed as gall bladder contraction at 7 to 21 ng by in situ assay; format: tissue-based; how it was run: as §2
Cavia porcellus [8] = species: Cavia porcellus; test: Agonist activity at cholecystokinin receptor in NIH guinea pig assessed as gall bladder contraction at 7 ng by in situ assay; format: tissue-based; how it was run: as §2

CSCC[C@H](NC(=O)[C@H](COS(=O)(=O)O)NC(=O)OC(C)(C)C)C(=O)NCC(=O)N[C@@H](Cc1c[nH]c2ccccc12)C(=O)N[C@@H](CCSC)C(=O)N[C@@H](CC(=O)O)C(=O)N[C@@H](Cc1ccccc1)C(N)=O
Activity (Cavia porcellus [1]): Active
Activity (Cavia porcellus [2]): Active

CSCC[C@H](NC(=O)[C@H](Cc1ccc(OS(=O)(=O)O)cc1)NC(=O)[C@@H](N)CC(=O)O)C(=O)NCC(=O)N[C@@H](Cc1c[nH]c2ccccc12)C(=O)N[C@@H](CCSC)C(=O)N[C@@H](CC(=O)O)C(=O)N[C@@H](Cc1ccccc1)C(N)=O
Activity (Cavia porcellus [3]): Active

CSCC[C@H](NC(=O)[C@H](CCCCOS(=O)(=O)O)NC(=O)OC(C)(C)C)C(=O)NCC(=O)N[C@@H](Cc1c[nH]c2ccccc12)C(=O)N[C@@H](CCSC)C(=O)N[C@@H](CC(=O)O)C(=O)N[C@@H](Cc1ccccc1)C(N)=O (Boc-[X1]MGWMDF-NH2)
Rf [4]: 0.31
Activity (Cavia porcellus [1]): Active
Rf [5]: 0.19
Rf [6]: 0.55
Activity (Cavia porcellus [7]): Active

CSCC[C@H](NC(=O)[C@H](Cc1ccc(OS(=O)(=O)O)cc1)NC(=O)OC(C)(C)C)C(=O)NCC(=O)N[C@@H](Cc1c[nH]c2ccccc12)C(=O)N[C@@H](CCSC)C(=O)N[C@@H](CC(=O)O)C(=O)N[C@@H](Cc1ccccc1)C(N)=O (Boc-[sY]MGWMDF-NH2)
Activity (Cavia porcellus [1]): Active
Activity (Cavia porcellus [8]): Active

From ChEMBL document CHEMBL3244403, “Cholecystokinin (pancreozymin). 4. Synthesis and properties of a biologically active analogue of the C-terminal heptapeptide with epsilon-hydroxynorleucine sulfate replacing tyrosine sulfate” (J Med Chem, 1978)
